The results in this text go back to ChEMBL document CHEMBL3352173, “Optimization of pyrrolamide topoisomerase II inhibitors toward identification of an antibacterial clinical candidate (AZD5099)” (J Med Chem, 2014).

≈ marks a conversion by molar mass, not a printed value.

The bioavailability is dose-corrected exposure relative to a reference, in per cent. High values mean much systemic uptake, low ones little systemic uptake. By fraction unbound is commonly meant the share of the substance not bound to proteins or other matrix. A high value points to weak binding. The term clearance denotes a measure of how efficiently the substance is removed, as volume per time. A higher clearance goes with a high capacity for elimination. By pKa is commonly meant the negative logarithm of the acid dissociation constant. Low readings indicate a stronger acid or weaker base, high ones a weaker acid or stronger base. By IC50 is commonly meant the midpoint of a concentration-inhibition curve. A word on the logD: it is the decadic logarithm of the distribution of all forms, ionised or not, between an organic phase and buffer at a given pH. Read a low logD as a more hydrophilic compound. A word on the EC50: it is the concentration giving half of the maximal effect. Usually solubility stands for the dissolved amount per volume that the medium holds. Read a high solubility as much dissolved substance.

The subject of data set [1] is Haemophilus influenzae. Briefly: Antimicrobial activity against amoxicillin-resistant Haemophilus influenzae by broth microdilution/CLSI method. Format: functional. For orientation: In broth dilution the organism is exposed to a series of concentrations in liquid medium.
Data set [2] relates to Enterococcus faecium. Briefly: Antimicrobial activity against Enterococcus faecium by broth microdilution/CLSI method. Format: functional.
The subject of data set [3] is Staphylococcus aureus. Briefly: Antimicrobial activity against Staphylococcus aureus by broth microdilution/CLSI method. Format: functional.
The test system of data set [4] is Enterococcus faecalis. Briefly: Antimicrobial activity against Enterococcus faecalis by broth microdilution/CLSI method. Format: functional.
Data set [5] relates to Haemophilus influenzae. Description: Antimicrobial activity against Haemophilus influenzae by broth microdilution/CLSI method. Format: functional. The conditions noted are these: Haemophilus influenzae; for MIC: read-out: MIC.
The nature of data set [6]: Bioavailability in Wistar rat at 10 mg/kg, […]. The note with it: in vivo. Format: ADME, organism-based.
Data set [7] in a line: Percentage unbound in dog plasma. In kind it is ADME, cell-free, Canis lupus familiaris.
Data set [8] is described as follows: Clearance in dog at 10 mg/kg, iv. In kind it is ADME, organism-based, Canis lupus familiaris. The conditions noted are these: plasma. Set-up: dose 10 mg/kg, route intravenous.
Data set [9] in a line: Clearance in Wistar rat at 10 mg/kg, iv. Format: ADME, organism-based. Also noted: dose 10 mg/kg, route intravenous. The conditions noted are these: in vivo.
Data set [10] can be described thus: Percentage unbound in rat plasma. In kind it is ADME, cell-free.
Data set [11] can be described thus: Dissociation constant, pKa of the compound. Format: physicochemical.
Data set [12] addresses DNA gyrase subunit B (Staphylococcus aureus, UniProt P0A0K8). Description: Inhibition of ATPase activity of Staphylococcus aureus GyrB. An outline of the steps: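 IC50 was determined against S. aureus GyrB in the routine screening assay. The enzyme concentration limits resolution below 10 nM.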
The subject of data set [13] is Streptococcus pneumoniae. Briefly: Antibacterial activity against Streptococcus pneumoniae by broth microdilution/CLSI method. The conditions noted are these: Streptococcus pneumoniae; read-out: MIC. In kind it is functional.
A short description of data set [14]: Ratio of MIC for methicillin, quinolone-resistant Staphylococcus aureus to fraction unbound in human plasma. In kind it is ADME.
Data set [15] is described as follows: Clearance in rat at 10 mg/kg, iv. In kind it is ADME, organism-based. Set-up: dose 10 mg/kg, route intravenous. The note with it: in vivo.
The test system of data set [16] is Streptococcus pyogenes. Briefly: Antimicrobial activity against Streptococcus pyogenes by broth microdilution/CLSI method. In kind it is functional.
Data set [17] can be described thus: Clearance in TR-negative Wistar rat at 10 mg/kg, iv. In kind it is ADME, organism-based. Set-up: dose 10 mg/kg, route intravenous. The note with it: in vivo.
Data set [18] can be described thus: Percentage unbound in mouse plasma. In kind it is ADME, cell-free.
A short description of data set [19]: Octanol-phosphate buffer distribution coefficient, log D of the compound at pH 7.4 by shake flask method. Format: physicochemical.
Data set [20] has as its system Escherichia coli. Description: Antimicrobial activity against Escherichia coli tolC- by broth microdilution/CLSI method. In kind it is functional. The note with it: Escherichia coli; read-out: MIC.
Data set [21] deals with Staphylococcus aureus. Description: Antimicrobial activity against methicillin-sensitive Staphylococcus aureus by broth microdilution/CLSI method. The conditions noted are these: Staphylococcus aureus; read-out: MIC. In kind it is functional.
A short description of data set [22]: Bioavailability in CD1 mouse at 10 mg/kg, […]. In kind it is ADME, organism-based. The note with it: in vivo.
Data set [23] deals with T1, ATP-binding cassette sub-family C member 2 (Homo sapiens, UniProt Q92887). Briefly: Inhibition of ATPase activity of human MRP2 assessed as inorganic phosphate.
T1 sequence (Q92887 whole entry): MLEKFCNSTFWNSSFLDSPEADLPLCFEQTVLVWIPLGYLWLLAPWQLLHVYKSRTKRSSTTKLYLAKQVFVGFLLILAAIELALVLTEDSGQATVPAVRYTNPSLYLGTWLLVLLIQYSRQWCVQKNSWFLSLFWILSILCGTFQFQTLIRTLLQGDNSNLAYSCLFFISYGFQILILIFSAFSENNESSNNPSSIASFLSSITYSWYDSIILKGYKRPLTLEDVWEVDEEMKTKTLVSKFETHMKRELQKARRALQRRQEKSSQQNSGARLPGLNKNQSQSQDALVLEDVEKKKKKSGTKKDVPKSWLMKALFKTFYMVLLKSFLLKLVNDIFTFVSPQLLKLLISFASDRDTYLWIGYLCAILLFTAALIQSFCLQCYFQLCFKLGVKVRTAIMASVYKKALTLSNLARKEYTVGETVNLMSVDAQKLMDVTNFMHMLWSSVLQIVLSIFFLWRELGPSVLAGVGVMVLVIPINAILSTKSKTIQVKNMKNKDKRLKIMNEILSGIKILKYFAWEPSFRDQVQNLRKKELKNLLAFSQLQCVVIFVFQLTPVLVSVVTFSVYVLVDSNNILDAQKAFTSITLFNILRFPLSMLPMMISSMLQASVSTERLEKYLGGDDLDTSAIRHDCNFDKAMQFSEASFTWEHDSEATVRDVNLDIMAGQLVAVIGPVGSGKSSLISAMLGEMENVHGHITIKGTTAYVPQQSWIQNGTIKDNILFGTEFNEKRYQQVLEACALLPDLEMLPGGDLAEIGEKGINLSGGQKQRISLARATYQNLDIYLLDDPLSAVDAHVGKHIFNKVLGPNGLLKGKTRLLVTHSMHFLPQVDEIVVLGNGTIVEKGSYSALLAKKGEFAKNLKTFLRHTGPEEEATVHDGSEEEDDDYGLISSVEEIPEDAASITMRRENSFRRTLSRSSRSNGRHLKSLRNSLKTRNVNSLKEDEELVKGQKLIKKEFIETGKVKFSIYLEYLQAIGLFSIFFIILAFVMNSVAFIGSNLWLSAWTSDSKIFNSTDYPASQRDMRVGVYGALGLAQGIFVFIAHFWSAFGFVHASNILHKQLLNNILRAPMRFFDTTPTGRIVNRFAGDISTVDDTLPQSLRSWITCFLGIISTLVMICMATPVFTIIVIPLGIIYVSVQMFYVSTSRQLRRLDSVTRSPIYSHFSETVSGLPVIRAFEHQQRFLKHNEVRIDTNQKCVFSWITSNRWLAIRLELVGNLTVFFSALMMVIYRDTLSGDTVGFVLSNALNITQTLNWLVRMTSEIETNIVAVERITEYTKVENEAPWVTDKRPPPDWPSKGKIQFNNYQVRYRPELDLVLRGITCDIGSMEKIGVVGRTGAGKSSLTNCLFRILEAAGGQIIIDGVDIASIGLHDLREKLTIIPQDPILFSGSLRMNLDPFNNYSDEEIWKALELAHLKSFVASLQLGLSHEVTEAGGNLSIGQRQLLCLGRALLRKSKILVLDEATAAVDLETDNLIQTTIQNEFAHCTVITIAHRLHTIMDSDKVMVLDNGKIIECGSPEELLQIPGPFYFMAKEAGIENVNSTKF
Data set [24] deals with Staphylococcus aureus. Description: Antimicrobial activity against methicillin, quinolone-resistant Staphylococcus aureus by broth microdilution/CLSI method. Format: functional. The conditions noted are these: Staphylococcus aureus; read-out: MIC.
Data set [25] concerns Moraxella catarrhalis. Briefly: Antimicrobial activity against Moraxella catarrhalis by broth microdilution/CLSI method. The conditions noted are these: Moraxella catarrhalis; read-out: MIC. Format: functional.
For data set [26], the target named is T2, ATP-binding cassette sub-family C member 2 (Rattus norvegicus, UniProt Q63120). Briefly: Inhibition of ATPase activity of rat Mrp2 assessed as inorganic phosphate.
T2 sequence (Q63120 whole entry): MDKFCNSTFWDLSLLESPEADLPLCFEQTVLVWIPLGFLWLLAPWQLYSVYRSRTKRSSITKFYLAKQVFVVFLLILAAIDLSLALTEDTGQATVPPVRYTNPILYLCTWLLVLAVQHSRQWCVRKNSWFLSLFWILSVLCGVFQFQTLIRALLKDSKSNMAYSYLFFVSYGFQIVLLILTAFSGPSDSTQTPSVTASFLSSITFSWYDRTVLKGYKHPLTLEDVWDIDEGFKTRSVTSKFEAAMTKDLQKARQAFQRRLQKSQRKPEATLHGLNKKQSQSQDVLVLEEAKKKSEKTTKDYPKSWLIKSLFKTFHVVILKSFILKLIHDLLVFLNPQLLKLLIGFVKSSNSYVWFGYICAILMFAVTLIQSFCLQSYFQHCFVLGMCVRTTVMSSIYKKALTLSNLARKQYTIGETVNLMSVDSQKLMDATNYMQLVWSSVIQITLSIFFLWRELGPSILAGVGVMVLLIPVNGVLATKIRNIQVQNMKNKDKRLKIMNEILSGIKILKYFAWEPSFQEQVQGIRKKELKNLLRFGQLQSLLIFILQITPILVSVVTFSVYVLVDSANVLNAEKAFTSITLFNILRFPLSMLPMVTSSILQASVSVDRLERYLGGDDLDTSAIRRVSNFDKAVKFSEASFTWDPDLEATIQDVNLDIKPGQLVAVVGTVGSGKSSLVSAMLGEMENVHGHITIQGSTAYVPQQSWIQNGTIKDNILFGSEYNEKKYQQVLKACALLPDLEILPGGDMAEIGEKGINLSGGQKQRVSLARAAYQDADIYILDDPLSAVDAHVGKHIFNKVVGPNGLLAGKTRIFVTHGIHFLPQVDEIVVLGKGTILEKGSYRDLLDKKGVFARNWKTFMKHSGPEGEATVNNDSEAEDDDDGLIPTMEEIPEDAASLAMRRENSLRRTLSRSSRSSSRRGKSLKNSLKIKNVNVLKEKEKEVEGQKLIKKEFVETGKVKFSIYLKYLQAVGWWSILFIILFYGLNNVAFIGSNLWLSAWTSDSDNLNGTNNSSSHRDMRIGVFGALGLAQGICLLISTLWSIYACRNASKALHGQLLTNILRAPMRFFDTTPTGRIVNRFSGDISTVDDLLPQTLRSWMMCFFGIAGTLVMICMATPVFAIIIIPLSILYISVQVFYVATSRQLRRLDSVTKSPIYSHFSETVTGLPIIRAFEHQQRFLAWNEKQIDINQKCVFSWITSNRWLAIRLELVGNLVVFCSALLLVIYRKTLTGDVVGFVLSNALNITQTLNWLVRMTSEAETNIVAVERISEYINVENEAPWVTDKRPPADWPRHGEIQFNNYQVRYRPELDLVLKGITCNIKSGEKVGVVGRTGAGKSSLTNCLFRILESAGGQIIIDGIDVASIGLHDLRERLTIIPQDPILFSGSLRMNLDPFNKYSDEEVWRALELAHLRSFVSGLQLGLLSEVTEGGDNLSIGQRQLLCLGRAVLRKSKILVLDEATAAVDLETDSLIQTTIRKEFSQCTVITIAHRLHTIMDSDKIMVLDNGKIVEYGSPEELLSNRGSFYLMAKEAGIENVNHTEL
A short description of data set [27]: Bioavailability in dog at 10 mg/kg, iv. Format: ADME, organism-based, Canis lupus familiaris. The note with it: plasma.
In data set [28] the target is T1, ATP-binding cassette sub-family C member 2. Briefly: Stimulation of ATPase activity of human MRP2 assessed as inorganic phosphate.
Data set [29] deals with Escherichia coli. Description: Antimicrobial activity against wild-type Escherichia coli Eco523 by broth microdilution/CLSI method. Format: functional. The note with it: Escherichia coli, Eco523; read-out: MIC.
The nature of data set [30]: Percentage unbound in human plasma. In kind it is ADME, cell-free.
Data set [31] in a line: Solubility of the compound. In kind it is physicochemical.
The nature of data set [32]: Clearance in CD1 mouse at 10 mg/kg, iv. The conditions noted are these: in vivo. Set-up: dose 10 mg/kg, route intravenous. In kind it is ADME, organism-based.
For data set [33], the target named is T2, ATP-binding cassette sub-family C member 2. Briefly: Stimulation of ATPase activity of rat Mrp2 assessed as inorganic phosphate.

DNA gyrase subunit B, sequence (P0A0K8 whole entry): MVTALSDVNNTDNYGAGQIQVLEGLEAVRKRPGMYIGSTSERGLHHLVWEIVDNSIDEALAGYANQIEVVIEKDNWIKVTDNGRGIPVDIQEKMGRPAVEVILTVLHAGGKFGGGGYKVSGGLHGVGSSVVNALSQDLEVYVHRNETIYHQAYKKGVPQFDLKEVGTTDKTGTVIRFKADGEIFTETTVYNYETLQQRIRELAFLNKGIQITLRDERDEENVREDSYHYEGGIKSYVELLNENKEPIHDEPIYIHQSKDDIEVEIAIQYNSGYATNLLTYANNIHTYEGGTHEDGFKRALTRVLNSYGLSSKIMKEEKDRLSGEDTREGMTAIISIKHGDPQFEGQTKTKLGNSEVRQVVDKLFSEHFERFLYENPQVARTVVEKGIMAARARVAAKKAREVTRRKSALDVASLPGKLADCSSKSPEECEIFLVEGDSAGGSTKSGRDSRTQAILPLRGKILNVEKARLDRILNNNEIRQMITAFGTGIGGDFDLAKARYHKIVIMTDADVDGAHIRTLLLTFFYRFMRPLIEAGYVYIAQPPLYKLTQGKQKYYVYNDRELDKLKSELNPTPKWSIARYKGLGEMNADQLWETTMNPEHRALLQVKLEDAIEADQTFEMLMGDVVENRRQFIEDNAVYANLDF

As to `CC[C@H]1OC(=O)[C@H](C)[C@@H](O[C@H]2C[C@@](C)(OC)[C@@H](O)[C@H](C)O2)[C@H](C)[C@@H](O[C@@H]2O[C@H](C)C[C@H](N(C)C)[C@H]2O)[C@](C)(O)C[C@@H](C)CN(C)[C@H](C)[C@@H](O)[C@]1(C)O` [AZITHROMYCIN], the MIC90 in data set [1] is 2 µg/mL (≈ 2.67 µM); in data set [2], greater than 128 µg/mL; in [3], greater than 128 µg/mL; in data set [4] it was greater than 128 µg/mL; in data set [5], 2 µg/mL (≈ 2.67 µM).
In the case of `COCCNC(=O)c1nc(N2CC[C@@H](NC(=O)c3[nH]c(C)c(Cl)c3Cl)[C@@H](OC)C2)sc1C(=O)O`, the bioavailability came to 34% in data set [6], 57% in [22] and 100% in data set [27]. Further, the fraction unbound is 0.082 in [7], 0.038 in data set [10], 0.0585 in [18] and 0.027 in data set [30]. Besides, the clearance turned out to be 3 mL/min/kg in data set [8]; 2.1 mL/min/kg in data set [9]; 9.5 mL/min/kg in data set [15]; 1.5 mL/min/kg in [17]; 57 mL/min/kg in data set [32]. The molecule further returned a pKa in [11] of 4.4. In addition, the IC50 in [12] was less than 0.01 µM; in data set [23] it was 100 µM; in data set [26], 78 µM. In addition, the MIC in data set [13] turned out to be 0.018 µg/mL (≈ 0.0337 µM); in data set [16] it was 0.017 µg/mL (≈ 0.0318 µM); in data set [20], 0.62 µg/mL (≈ 1.16 µM); in data set [21], 0.078 µg/mL (≈ 0.146 µM); in data set [24], 0.089 µg/mL (≈ 0.167 µM); in data set [25], 0.17 µg/mL (≈ 0.318 µM). Further, the MIC in data set [29] is 24 µg/mL (≈ 44.9 µM); in data set [5] it was 0.15 µg/mL (≈ 0.281 µM). The Ratio in data set [14] is 3.3. Also, the log distribution coefficient (logD) in [19] worked out at 1.2. In addition, the EC50 in [28] and in data set [33] was greater than 200 µM each time. Further, the solubility in [31] came to 880 µM (≈ 470 µg/mL).
Turning to `CO[C@H]1CN(c2nc(-c3cnccn3)c(C(=O)O)s2)CC[C@H]1NC(=O)c1[nH]c(C)c(Cl)c1Cl`, the fraction unbound came to 0.13 in data set [7], 0.0715 in data set [10], 0.074 in data set [18] and 0.039 in [30]. Also, the clearance stood at 0.73 mL/min/kg in data set [8] and 2.7 mL/min/kg in [15]. Further, the pKa in [11] stood at 5.4. This molecule returned an IC50 in data set [12] of less than 0.01 µM. The MIC came out at 0.007 µg/mL (≈ 0.0137 µM) in data set [13]; 0.01 µg/mL (≈ 0.0196 µM) in data set [16]; 0.5 µg/mL (≈ 0.978 µM) in data set [20]; 0.031 µg/mL (≈ 0.0606 µM) in data set [21]; 0.018 µg/mL (≈ 0.0352 µM) in data set [24]; 0.008 µg/mL (≈ 0.0156 µM) in data set [25]. In addition, the MIC in [29] is greater than 8 µg/mL; in data set [5] it was 0.13 µg/mL (≈ 0.254 µM). Further, the Ratio in [14] turned out to be 0.46. The same molecule showed a logD in data set [19] of 1.2. This molecule also returned a bioavailability in data set [27] of 18%. This molecule also displayed a solubility in data set [31] of 540 µM (≈ 276 µg/mL).
Molecule `Cc1[nH]c(C(=O)NC2CCN(c3ncc(C(=O)O)s3)CC2)c(Cl)c1Cl` registered a bioavailability in [6] of 6.7%. Also, the fraction unbound in data set [7] was 0.12; in data set [10], 0.086; in data set [18] it was 0.089. The clearance in data set [8] turned out to be 3 mL/min/kg; in data set [9], 78 mL/min/kg; in data set [17], 20 mL/min/kg; in data set [32], 15.5 mL/min/kg. The molecule further had a pKa in data set [11] of 3.4. The IC50 was 0.062 µM in [12], greater than 200 µM in data set [23] and greater than 200 µM in data set [26]. The MIC in [13] is 0.81 µg/mL (≈ 2.01 µM); in data set [16] it was 0.79 µg/mL (≈ 1.96 µM); in data set [20], 0.22 µg/mL (≈ 0.546 µM); in data set [21] it was 11 µg/mL (≈ 27.3 µM); in [24], 13 µg/mL (≈ 32.2 µM); in data set [25] it was 2.2 µg/mL (≈ 5.46 µM). Also, the MIC in data set [29] is greater than 64 µg/mL; in data set [5], 0.5 µg/mL (≈ 1.24 µM). In addition, the EC50 in data set [28] worked out at 145 µM; in [33], 27 µM.
